Runt-CBFb FRET – inhibitors of RUNX1 Runt–CBFb binding, primary screen, biochemical, FRET, Cerulean-Runt, Venus-CBFb, uHTS. 220,000 compounds, 0.46% hits. Cerulean-Runt/Venus-CBFb FRET ratio 530/480, 1 h. inhibition, % at 20 µM;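 active means inhibition over about 50% at 20 µM in the single-dose screen, limit read from the data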;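 further: 0% = DMSO wells and 100% = excess unlabeled CBFb competitor control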
Target sequence (Q01196 whole entry, looked up): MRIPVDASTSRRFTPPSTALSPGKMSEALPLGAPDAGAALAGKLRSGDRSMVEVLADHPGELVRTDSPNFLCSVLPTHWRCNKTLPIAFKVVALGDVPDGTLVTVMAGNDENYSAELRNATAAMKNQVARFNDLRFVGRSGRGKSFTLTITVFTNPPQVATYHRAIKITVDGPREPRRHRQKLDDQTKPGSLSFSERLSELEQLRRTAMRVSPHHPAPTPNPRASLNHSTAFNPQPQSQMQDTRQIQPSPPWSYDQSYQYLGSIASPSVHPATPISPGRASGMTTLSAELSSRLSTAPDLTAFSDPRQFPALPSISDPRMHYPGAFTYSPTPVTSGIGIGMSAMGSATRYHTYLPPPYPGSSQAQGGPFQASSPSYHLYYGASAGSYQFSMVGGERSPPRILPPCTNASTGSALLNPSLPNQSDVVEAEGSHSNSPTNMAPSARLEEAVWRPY
Target sequence (Q13951 whole entry, looked up): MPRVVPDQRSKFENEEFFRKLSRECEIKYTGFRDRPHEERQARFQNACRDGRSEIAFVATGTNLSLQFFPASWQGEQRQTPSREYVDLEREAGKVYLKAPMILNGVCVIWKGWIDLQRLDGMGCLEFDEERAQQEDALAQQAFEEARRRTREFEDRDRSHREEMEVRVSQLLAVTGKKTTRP
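System: Cerulean-labeled Runt domain protein | Quantity: 100 nM of each labeled protein | Schedule: 1 h compound exposure, room temperature | Detection: Fluorescence energy transfer, 422 nm excitation, 530/480 nm emission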
RanGTP-Impb inh – inhibitors of RanGTP-importin-beta interaction, primary screen, biochemical, FRET, CFP-Ran, YFP-importin-beta, homogeneous | Ran GTPase (GTP-bound) - importin-beta complex | cell-free CFP-Ran/YFP-importin-beta FRET ratio | inhibition, % (no concentration beside the values) | 300,000 compounds, 1.1% hits | AID 2216, 2009;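 active means more than half of the replicate wells show a fall in the fluorescence ratio signal beyond about 16%, limit read from the data, passing the limit was not always enough; inconclusive means exactly half of the replicate wells pass the set limit; inactive means fewer than half of replicates pass the limit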;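 further: 0% = DMSO wells and 100% = Ran loaded with GDP instead of GTP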
Runt-SMMHC FRET – inhibitors of RUNX1 Runt–CBFb-SMMHC binding, primary screen, biochemical, FRET, Cerulean-Runt, Venus-CBFb-SMMHC, uHTS | 220,000 compounds, 0.74% hits | Runt-related transcription factor 1 (Homo sapiens) + Core-binding factor subunit beta … | inhibition, % at 20 µM | Cerulean-Runt/Venus-CBFb-SMMHC FRET ratio 530/480, 1 h;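 active means mean inhibition across duplicate retests at 20 µM reaching about 50%, limit read from the data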;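 further: 0% = DMSO wells and 100% = wells with excess untagged CBFb-SMMHC; inhibitors lower the FRET ratio by blocking Runt binding to CBFb-SMMHC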
Hck-Nef inh – inhibitors of Nef-activated human Hck kinase, primary screen, biochemical, Z-Lyte FRET, 384-well, Hck-YEEI. Tyrosine-protein kinase HCK (Homo sapiens), P08631. Recombinant Hck-YEEI plus Nef, Z-Lyte FRET kinase assay. inhibition, % at 20 µM. 220,000 compounds, 0.68% hits. AID 463187, 2010;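 active means Hck-Nef kinase inhibition above about 50%, limit read from the data; inactive means inhibition below that limit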;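 further: 0% = DMSO with Hck plus Nef and 100% = Hck alone without Nef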
* marks the source's active call; other numbers are inactive results; u = inconclusive; x = not tested or not shown. In the library only some 1.9% were active in any assay of this set; here they are far more common.

SMILES	Runt-CBFb FRET	RanGTP-Impb inh	Runt-SMMHC FRET	Hck-Nef inh
Cc1cccc(-n2c3nc(=O)[nH]c(=O)c-3cc3c(C)nn(-c4ccccc4)c32)c1C	17.0	2.9	31.2	23.4
COCCn1c(N)c(C(=O)NCC2CCCO2)c2nc3ccccc3nc21 (stereo unspecified)	70.3*	94.4*	79.3*	40.4
O=C(CSc1nnc(SCc2cccc3ccccc23)s1)N=Nc1c(O)[nH]c2ccccc12	-3.2	x	-0.6	19.3
Cc1ccc(S(=O)(=O)N2CCCC2CNC(=O)C(=O)Nc2ccc(F)cc2)cc1 (stereo unspecified)	x	31.5*	x	x
COc1ccc(OC)c(C2CC(=O)N3CN(c4ccccc4)CSC3=C2C#N)c1 (stereo unspecified)	32.9	-6.8	62.0*	-0.2
Cc1ncc(CO)c(/C=N/NC(=S)Nc2ccc(Cl)c(Cl)c2)c1O	10.6	4.5	10.0	7.5
Cc1ccc(C2=NN=C(NC(=O)CSc3nncn3C)SC2)cc1	48.8	-1.4	61.0*	18.7
COCCN(C(=O)CN1CCc2ccccc2C1)c1c(N)n(Cc2ccccc2)c(=O)[nH]c1=O	27.1	6.8	74.3*	-0.3
Nc1c(C(=O)OCC2CCCO2)c2nc3ccccc3nc2n1C1CCCC1 (stereo unspecified)	33.2	12.6	84.6*	21.1
CCc1ccc(-c2cc(C(F)(F)F)n3nc(C(=O)Nc4c(C)nn(Cc5ccc(F)cc5)c4C)cc3n2)s1	10.6	58.4*	12.9	7.9
CC1(C)CC(NNCCC#N)=CC(=[N+]2CCCC2)C1	3.1	18.5*	1.7	-7.0
CCCC1=C(C(=O)OCC)C(c2cccs2)C(C#N)=C(N)O1 (stereo unspecified)	5.0	30.0*	5.9	0.2
CCOC(=S)NC(=O)c1sc2ccccc2c1Cl	-0.4	52.8*	2.5	1.7
Cc1ccc(-c2nc(CSCC(=O)NCc3cccnc3)c(C)o2)cc1	-2.4	-0.9	0.6	-0.1
Cc1sc(NC(=O)CCCC(=O)O)c(C(N)=O)c1-c1ccccc1	2.9	0.8	-7.5	102.0*
CCOC(=O)c1c(C)nc2c(C)cccn12	1.2	3.3	-3.4	-1.2
CCC(C)n1c(=N)c(C#N)cc2c(=O)n3cccc(C)c3nc21 (stereo unspecified)	104.5*	-0.3	91.1*	40.3
Cc1cccn2c(=O)c3cc(C(=O)NCc4cccnc4)c(=N)n(CC4CCCO4)c3nc12 (stereo unspecified)	x	180.0*	x	x
Cc1oc(-c2ccccc2F)nc1CS(=O)(=O)CC(=O)NCCCN1CC(C)CC(C)C1 (stereo unspecified)	x	2.7	x	x
CC(C)(C)NC(=O)NC(=O)COC(=O)c1ccc(OC(F)(F)F)cc1	-4.8	u	-2.2	0.1
CCCCN(C(=O)c1oc2ccc(OCC)cc2c1C)c1c(N)n(CCCC)c(=O)[nH]c1=O	x	3.4	x	x
CCc1nnc(NC(=O)C2c3ccccc3Oc3ccccc32)s1	-0.8	4.5	-0.1	-7.3
CCOC(=O)C1=C(CSc2nc(CC)c(C)cc2C#N)OC(N)=C(C#N)C1c1ccccc1 (stereo unspecified)	24.8	21.8*	44.7	10.5
COC(=O)CNC(=O)COC(=O)/C=C/c1ccc2ccccc2n1	1.8	27.0*	-1.9	26.7
Nc1nnc(/C=C/c2ccccc2)s1	0.4	2.6	-0.5	21.0
SMILES	Runt-CBFb FRET	RanGTP-Impb inh	Runt-SMMHC FRET	Hck-Nef inh
CC(C)N1CCc2c(sc(NC(=O)c3ccc4ccccc4c3)c2C(N)=O)C1	x	147.7*	x	x
Cc1csc(Nc2nc(N)c(C(=O)Nc3cc(Cl)ccc3F)o2)n1	x	3.4	x	x
Cc1ccc2nc(N3CCN(C(=O)CCC(=O)O)CC3)nc(-c3ccccc3)c2c1	x	29.6*	x	x
COc1cccc(CN(C)Cc2cc(=O)oc3cc(O)c(Cl)cc23)c1	x	76.9*	x	x
Nc1nc(N2CCOCC2)cc(=O)[nH]1	5.5	20.3*	18.8	0.6
CCCCOc1ccc(C2OC34CCCCC3C(C#N)(C#N)C2(C#N)C(=N)O4)cc1 (stereo unspecified)	24.8	-1.7	12.8	-0.7
CCOC(=O)C1=C(C)OC(N)=C(C#N)C1c1cccs1 (stereo unspecified)	1.6	5.1	-3.6	-4.5
COc1ccc(N2CCN(CCC(=O)c3ccc4ccccc4c3)CC2)cc1	x	1.5	x	x
CCn1c(C)nc2cc(C(=O)NNC(=S)NC(=O)c3ccc(OC)cc3)ccc21	5.8	-1.5	5.1	-3.3
NS(=O)(=O)c1ccc(-c2ccc(/C=C3\NC(=S)NC3=O)o2)cc1	x	0.4	x	x
N=c1c(C(=O)NCc2ccco2)cc2c(=O)n3ccccc3nc2n1CC1CCCO1 (stereo unspecified)	x	129.8*	x	46.6
CC(C)(C)OC(=O)N1CCC[C@H]1c1nnc(SCc2ccccc2F)o1	-2.7	7.4	3.0	1.2
CCNC(=O)C1=C(O)c2sccc2N(C)S1(=O)=O	44.8	75.7*	65.3*	25.1
Cc1cccc(-n2c(O)c(C=Nc3ccccc3O)c3ccccc3c2=O)n1	0.6	30.2*	7.3	2.7
CC1=CC(C2CC(=O)N(c3ccc(C)cc3)C2=O)CC2C(=O)N(c3ccc(C)cc3)C(=O)C12 (stereo unspecified)	-2.8	3.5	-2.1	18.1
COC(=O)c1cn(CC(=O)N2CCCCCC2)c2ccccc12	-1.8	3.0	-3.4	-7.6
Cc1ccc(C)c(-n2c3nc(=O)n(C)c(=O)c-3cc3ccccc32)c1	12.9	133.3*	81.0*	25.2
Cn1c(=O)n(C)c2cc(/C=N/NC(=O)c3ccncc3)ccc21	-0.1	1.5	-0.9	25.4
CCCc1cc(=O)oc2c(CN3CCOCC3)c(O)ccc12	x	5.0	90.4*	65.2*
CCOC(=O)c1cc2c(ccc3ccccc32)oc1=O	85.3*	u	91.5*	22.9
Cc1ccc(NS(=O)(=O)c2ccc(OCC(N)=O)cc2)cc1	0.3	3.0	3.5	-7.7
COC(=O)/C=C/c1ccc(OC(=O)c2ccncc2)cc1	0.7	-2.1	0.1	5.5
CC(=O)c1cccc(NC(=O)C2CCN(S(=O)(=O)c3c(C)n[nH]c3C)CC2)c1	100.2*	0.2	-0.3	2.8
Cc1cccc(-n2c(O)c(C=Nc3cc(O)ccc3C)c3ccccc3c2=O)n1	-23.8	-2.0	-30.0	0.3
CC(=O)N1CCc2c(sc(NC(=O)c3cccc(N4C(=O)CCC4=O)c3)c2C(N)=O)C1	x	4.1	x	x
CCN1C(=O)/C(=C/N2CCc3ccccc32)SC1=S	-72.2	27.8*	61.6	9.0
O=C(O)C(=O)/C(=C\c1ccsc1)c1ccc2ccccc2n1	x	19.9*	x	x
CCC(=O)Nc1nc2cc(OC)ccc2s1	-0.9	-3.0	3.6	2.3
CC1=C(C(=O)OC(C)C)C(c2ccc(N(C)C)cc2)C2=C(CC(C)(C)CC2=O)N1 (stereo unspecified)	5.2	1.0	8.7	1.1
O=C(O)c1ccc(N/N=C/c2ccc(-c3ccc(Br)cc3)o2)cc1	x	70.1*	x	x

Source: PubChem
